An excerpt weighted towards active compounds, which were near 5.1% of everything screened.
M1 ag: M1 muscarinic receptor agonism. CHO-M1 cells, Fluo-4 calcium fluorescence, agonist mode; stronger effect = higher value. B-score at 10 µM. 64,000 tested, 3% active;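 active = fluorescence rise, raw or as B-score row- and column-corrected plate score, outside the 99.7% band of its plate's samples, either direction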
Hsp90 inh: displaces geldanamycin probe from tumor Hsp90 | P07900 | NCI-N417 lysate Hsp90, Cy3B-geldanamycin FP displacement | inhibition, % at 30 µM | 64,000 tested, 0.35% active | AID 429;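 active = inhibition above 50%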;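 note: 0% = tracer plus lysate wells and 100% = tracer alone without lysate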
M1 antagonist: M1 muscarinic receptor (rat) antagonism; P08482; CHO-M1 cells, Fluo-4 calcium, ACh EC80 antagonist mode; stronger effect = lower value; B-score at 10 µM; 64,000 tested, 3.4% active; AID 628;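 active = calcium fluorescence response, raw or row-and-column corrected B-score, differing from the plate sample mean either way at a set confidence level, mostly lower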
Target sequence (P08482 whole entry, looked up): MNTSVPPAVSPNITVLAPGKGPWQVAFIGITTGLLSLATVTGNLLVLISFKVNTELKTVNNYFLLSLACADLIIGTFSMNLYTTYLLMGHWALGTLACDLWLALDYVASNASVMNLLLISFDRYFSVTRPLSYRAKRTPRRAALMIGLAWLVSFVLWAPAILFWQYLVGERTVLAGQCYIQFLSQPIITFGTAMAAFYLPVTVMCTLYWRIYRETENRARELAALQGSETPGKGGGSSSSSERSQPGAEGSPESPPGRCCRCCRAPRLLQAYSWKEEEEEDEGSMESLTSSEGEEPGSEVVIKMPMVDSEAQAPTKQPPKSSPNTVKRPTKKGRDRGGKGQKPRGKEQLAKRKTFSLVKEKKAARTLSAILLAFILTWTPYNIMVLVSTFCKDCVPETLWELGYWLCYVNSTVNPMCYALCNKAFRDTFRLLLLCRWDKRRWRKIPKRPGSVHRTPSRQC
tolC growth inh: growth inhibitors of E. coli BW25113 tolC mutant. 65,000 tested, 2.2% active. OD615. growth inhibition, % at 10 µM (by protocol);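 active = growth inhibition at or above a cutoff equal to the mean over every tested compound plus 3 SD, cut at about 60% in these data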;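 note: growth measured after 20 h incubation at 37 °C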
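System: E. coli ΔtolC::kan strain BW25113; Buffer or medium: LB broth supplemented with 50 µg/mL kanamycin; Compound: 10 µM final, single dose; Incubation: bacterial growth with compound for 20 h at 37 °C; Signal: A615 absorbance measurement; Evaluation: growth inhibition in percent.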
Ecoli WT expand: growth inhibitors of E. coli BW25113 wild type; OD600 absorbance; growth inhibition, % at 100 µM; 98,000 tested, 0.15% active;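 active = growth inhibition above about 50% at one test dose, limit read from the data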;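 note: growth measured after 20 h incubation at 37 °C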
BAP1 inh: blocks human BAP1 ubiquitin-AMC hydrolysis | Q92560 | recombinant BAP1, Ub-AMC hydrolysis fluorescence kinetic; stronger effect = lower value | calls only at 20 µM | 72,000 tested, 0.48% active | AID 436;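 active = activity remaining at or below 50% of control, provided the compound also passes the data quality filters; inactive = the rest, including low values that fail the filters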;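 note: 100% = DMSO wells rate and 0% = substrate alone blank rate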
M1 antag conf: M1 muscarinic receptor (rat) antagonism, confirmed; CHO-M1 cells, Fluo-4 calcium, ACh EC80 antagonism; stronger effect = lower value; calcium response (max-min fluorescence) at 10 µM; 1,700 tested, 43% active; shares compounds with M1 antagonist;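 active = calcium response below the same-plate mean of wells given acetylcholine alone at its 80%-effect dose, minus 3 SD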;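 note: raw fluorescence intensity difference in arbitrary instrument units and not normalized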
mGluR4 antag: selectivity test for M1 antagonists: human mGluR4 receptor; shares compounds with M1 antagonist; CHO-mGluR4 calcium flux, Fluo-4 fluorescence, glutamate EC80; stronger effect = lower value; fluorescence response (max-min) at 10 µM; 1,700 tested, 0.9% active;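 active = fluorescence response below the plate's average for near-maximal glutamate wells, less 3 SD of those wells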;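 note: raw unnormalized fluorescence span taken in the window right after glutamate addition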
An asterisk follows results filed as active.

What do the screens show for `CN1C(=O)c2c(sc3c2CC(C)(C)SC3)N2CCN=C12`?
M1 ag: 0.21; Hsp90 inh: -4; M1 antagonist: -1.1; tolC growth inh: 13; BAP1 inh: inactive

Results for O=c1oc2ccc(Cl)cc2cc1-c1nc2sc3c(c2c(=O)[nH]1)CCCC3 ?
BAP1 inh: inactive

How did CCOc1ccc(NC(=O)c2cccc(-n3cnnn3)c2)cc1 do in these assays?
M1 ag: -0.68; Hsp90 inh: 4; M1 antagonist: 0.042; tolC growth inh: -20; Ecoli WT expand: -6; BAP1 inh: inactive

Results for O=C(NCc1ccco1)c1cc2cc3ccc(Cl)cc3nc2o1 ?
M1 ag: 0.055; Hsp90 inh: -4; M1 antagonist: -2.5*; tolC growth inh: -13; Ecoli WT expand: -3; M1 antag conf: 696; mGluR4 antag: 238

What do the screens show for `O=C(Cc1coc2ccc3ccccc3c12)N1CCN(c2ncccn2)CC1`?
M1 ag: -0.76; Hsp90 inh: -2; M1 antagonist: -3.3*; tolC growth inh: 7; Ecoli WT expand: 0; BAP1 inh: inactive; M1 antag conf: 589; mGluR4 antag: 240

What do the screens show for `Oc1cccc(Nc2nc(NCC3CCCO3)c3ccccc3n2)c1` (stereo not given)?
M1 ag: 1.6; Hsp90 inh: 0; M1 antagonist: -3.9*; tolC growth inh: 94*; Ecoli WT expand: 38; BAP1 inh: inactive; M1 antag conf: 357*; mGluR4 antag: 224

What do the screens show for `CC(C)(C)c1ccccc1OCC(=O)NCCC(=O)O`?
M1 ag: -0.73; Hsp90 inh: 6; M1 antagonist: -2.8*; tolC growth inh: -12; Ecoli WT expand: 3; BAP1 inh: inactive; M1 antag conf: 673; mGluR4 antag: 237

How did Cc1ccc(C)n1-n1c(C)nc2sc3c(c2c1=O)CCCCC3 do in these assays?
M1 ag: -0.5; Hsp90 inh: 0; M1 antagonist: -5.6*; tolC growth inh: 67*; Ecoli WT expand: -3; BAP1 inh: inactive; M1 antag conf: 325*; mGluR4 antag: 247

What do the screens show for `CCOC(=O)c1nnn(-c2nonc2NC(C)=O)c1C`?
M1 ag: -0.32; Hsp90 inh: -2; M1 antagonist: -0.9*; tolC growth inh: -4; Ecoli WT expand: -3; BAP1 inh: inactive; M1 antag conf: 574*; mGluR4 antag: 178

How did CC(=O)n1nc2nc(C)cc(C)c2c1N do in these assays?
M1 ag: -0.00054; Hsp90 inh: 2; M1 antagonist: -0.11; tolC growth inh: -13; Ecoli WT expand: 1; BAP1 inh: inactive

Results for O=C(COc1ccc2ccccc2c1CN1CCOCC1)N1CCc2ccccc21 ?
M1 ag: -0.013; Hsp90 inh: 1; M1 antagonist: -2.1*; tolC growth inh: 19; Ecoli WT expand: 3; BAP1 inh: inactive; M1 antag conf: 336*; mGluR4 antag: 226

Results for COc1ccc(C2NC(=O)NC(C)=C2C(=O)OCCCCl)cc1OC (stereo not given) ?
BAP1 inh: inactive

How did O=c1c2ccccc2[nH]c(=S)n1CCN1CCN(Cc2ccccc2)CC1 do in these assays?
M1 ag: -0.26; Hsp90 inh: 2; M1 antagonist: -4.2*; tolC growth inh: 16; Ecoli WT expand: 4; BAP1 inh: inactive; M1 antag conf: 508*; mGluR4 antag: 176

Results for CCOC(=O)c1ccc(-n2[nH]c(-c3ccccc3)cc2=O)cc1 ?
M1 ag: -0.027; Hsp90 inh: -8; M1 antagonist: -17*; tolC growth inh: 62*; Ecoli WT expand: 11; M1 antag conf: 691; mGluR4 antag: 190

How did COc1ccc(NC(=NS(=O)(=O)c2ccc(C)cc2)c2ccccc2)cc1 do in these assays?
BAP1 inh: inactive

Results for Brc1ccc(-c2noc(COc3ccc4c(c3)CCC4)n2)o1 ?
M1 ag: 0.49; Hsp90 inh: -1; M1 antagonist: 0.34; tolC growth inh: 52; Ecoli WT expand: 6; BAP1 inh: inactive

Results for N#Cc1nc(COc2ccccc2F)oc1N1CCCCCC1 ?
M1 ag: 0.39; Hsp90 inh: -6; M1 antagonist: -1.9*; tolC growth inh: 53; Ecoli WT expand: 3; BAP1 inh: inactive; M1 antag conf: 572; mGluR4 antag: 235

What do the screens show for `Oc1c(C(Nc2ccccn2)c2ccccn2)ccc2cccnc12` (stereo not given)?
M1 ag: 2.3; Hsp90 inh: 0; M1 antagonist: -3.6*; tolC growth inh: 1; Ecoli WT expand: 54*; BAP1 inh: inactive; M1 antag conf: 602; mGluR4 antag: 189

How did CCN(CC)CCN1C(=O)C(=O)/C(=C(/O)c2ccc(F)cc2)C1c1ccncc1 (stereo not given) do in these assays?
M1 ag: 0.43; Hsp90 inh: -3; M1 antagonist: -0.19; tolC growth inh: -11; BAP1 inh: inactive

Results for COc1ccc(CN(Cc2ccccn2)C(=O)CN2C(=O)COc3ccccc32)cc1 ?
M1 ag: 1.8; Hsp90 inh: -2; M1 antagonist: -0.03; tolC growth inh: 7; Ecoli WT expand: -6; BAP1 inh: inactive

Results for Cc1cc2nc(C)n(CCCNC(=O)Nc3ccc(C#N)cc3)c2cc1C ?
M1 ag: -0.79; Hsp90 inh: 1; M1 antagonist: -10*; tolC growth inh: 32; Ecoli WT expand: 9; M1 antag conf: 135*; mGluR4 antag: 210

What do the screens show for `Cc1ccc(N=c2ssnc2Cl)cc1`?
Ecoli WT expand: 20

Results for O=C(c1ccc(S(=O)(=O)N2CCCCCC2)cc1)N1CCN(c2ccccn2)CC1 ?
M1 ag: -0.55; Hsp90 inh: -15; M1 antagonist: -2.1*; tolC growth inh: 40; Ecoli WT expand: -1; BAP1 inh: inactive; M1 antag conf: 507*; mGluR4 antag: 203

How did CC1=NC(Nc2nc(C)c3ccccc3n2)=NC(C)(C)C1 do in these assays?
M1 ag: -0.17; Hsp90 inh: 1; M1 antagonist: -9.6*; tolC growth inh: 32; Ecoli WT expand: 20; BAP1 inh: inactive; M1 antag conf: 224*; mGluR4 antag: 212

What do the screens show for `COc1ccc(S(=O)(=O)N(C)c2ccc(OCC(=O)Nc3cc(C)on3)cc2)cc1`?
M1 ag: -0.64; Hsp90 inh: -3; M1 antagonist: -2.8*; tolC growth inh: 10; Ecoli WT expand: -9; BAP1 inh: inactive; M1 antag conf: 604; mGluR4 antag: 218
